Published values collected from several papers.
Each line is one published result; the experiments were not run side by side.
Organism: Plasmodium falciparum
Observed: parasite growth

| Compound | method | strain | time | setting | EC50 [nM] |
| --- | --- | --- | --- | --- | --- |
| COc1ccc(Nc2ccnc3cc(Nc4ccnc(N5CCN(C)CC5)n4)ccc23)cc1Cl |  | D6 |  | drug-resistant strain, blood stage | 78 |
| CCn1cc(-c2cccnc2)c(=O)c2cc(F)c(N3CCC(C)CC3)cc21 |  | 3D7 | 72 h | blood stage | > 10000 |
| CCOC(=O)c1c(NC(=O)c2ccccc2)sc2c(O)c(CCN(C)C)ccc12 |  | 3D7 | 48 h | blood stage | ≤ 200 |
| CCn1cc(C(=O)N2CCN(C)CC2)c(=O)c2cc(F)c(N3CCC(C)CC3)cc21 |  | 3D7 | 72 h | blood stage | > 10000 |
| CN1CCN(S(=O)(=O)c2ccc(-c3ccc4c(Nc5cccc(Cl)c5)ccnc4c3)cc2)CC1 |  | D6 |  | drug-resistant strain, blood stage | 200 |
| CNS(=O)(=O)c1ccccc1Nc1nc(Nc2ccc(N3CCOCC3)cc2OC)ncc1Br |  | 3D7 | 72 h | blood stage | 282 |
| CCn1cc(-c2nc(C)no2)c(=O)c2cc(F)c(N3CCC(C(C)C)CC3)cc21 |  | 3D7 | 72 h | blood stage | 41 |
| Cc1ccc(Nc2ccnc3cc(-c4ccc(S(=O)(=O)N5CCN(C)CC5)cc4)ccc23)cn1 |  | D6 |  | drug-resistant strain, blood stage | 22 |
| CC/N=C(\c1ccc(OC)c(OC)c1)N1CCCc2cc(C3=NNC(=O)SC3C)ccc21 (centres unmarked) |  | 3D7 | 72 h | blood stage | 1790 |
| Cc1cc(Nc2ccnc3cc(-c4ccc(S(=O)(=O)N5CCN(C)CC5)cc4)ccc23)sn1 |  | D6 |  | drug-resistant strain, blood stage | 110 |
| CCn1cc(C(N)=O)c(=O)c2cc(F)c(N3CCC(C)CC3)cc21 |  | 3D7 | 72 h | blood stage | 390 |
| COc1ccc(CNc2nc(-c3ccc(C(=O)O)nc3)nc3sc4c(c23)CCCC4)cc1Cl |  | 3D7 | 72 h | blood stage | 1590 |
| COc1ccc(Nc2ccnc3cc(-c4cnc(N5CCN(C)CC5)nc4)ccc23)cc1Cl |  | D6 |  | drug-resistant strain, blood stage | 35 |
| COc1ccc(NC(=O)N2CCCCN3[C@H](CN(C)C)[C@H](c4ccc(C#Cc5ccccc5)cc4)[C@@H]3C2)cc1 |  | DD2 |  | blood stage | 13 |
| CCCNCC(O)COc1ccccc1C(=O)CCc1ccccc1 (centres unmarked) | SYBR Green | K1 |  | drug-resistant strain, blood stage | 920 |
| CCn1cc(-c2nc(C)no2)c(=O)c2cc(F)c(N3CCCCCC3)cc21 |  | 3D7 | 72 h | blood stage | 35 |
| CN1CCN(S(=O)(=O)c2cccc(-c3ccc4c(Nc5ccc(OCc6cccc(F)c6)c(Cl)c5)ccnc4c3)c2)CC1 |  | D6 |  | drug-resistant strain, blood stage | 10 |
| CCn1cc(-c2nc(C)no2)c(=O)c2cc(F)c(N3CCCC(C)C3)cc21 (centres unmarked) |  | 3D7 | 72 h | blood stage | 114 |
| O=C(Nc1ccc(CNc2ncnc3ccccc23)cc1)c1ccc(Cl)c(F)c1 |  | 3D7 | 72 h | blood stage | 1510 |
| C[C@H]1[C@@H](O)O[C@@H]2O[C@@]3(C)CC[C@H]4[C@H](C)CC[C@@H]1[C@@]24OO3 |  | NF54 | 48 h | gametocyte | 11.5 |
